The text below walks through data of article PMC6438848 (Saudi Pharmaceutical Journal : SPJ, 2018).

Data set [1] deals with MV-4-11 cells (biphenotypic B myelomonocytic leukemia). Put plainly: In vitro antiproliferative assay. The settings on record: for IC50: Homo sapiens, MV4-11, 72 h, read-out: IC50 ± SD. Format: cell-based, human.
In data set [2] the test system is MCF-7 cells (human breast carcinoma). Put plainly: In vitro antiproliferative assay. Type of data set: cell-based. The following applies: for IC50: Homo sapiens, MCF7, 72 h, read-out: IC50 ± SD.
The subject of data set [3] is JURKAT cells (human leukemic T-cell lymphoblast). Put plainly: In vitro antiproliferative assay. Format: cell-based. The following applies: for IC50: Homo sapiens, Jurkat, 72 h, read-out: IC50 ± SD.
The subject of data set [4] is HT-29 cells (human colon adenocarcinoma). Put plainly: In vitro antiproliferative assay. Type of data set: cell-based. The following applies: for IC50: Homo sapiens, HT-29, 72 h, read-out: IC50 ± SD.
Data set [5] relates to Hep-G2 cells (human hepatocellular carcinoma). Put plainly: In vitro antiproliferative assay. Type of data set: cell-based. The following applies: for IC50: Homo sapiens, HepG2, 72 h, read-out: IC50 ± SD.
Data set [6] deals with HeLa cells (human cervical carcinoma). Put plainly: In vitro antiproliferative assay. Format: cell-based. The settings on record: for IC50: Homo sapiens, 72 h, read-out: IC50 ± SD.
Data set [7] deals with Du-145 cells (human prostate carcinoma). Put plainly: In vitro antiproliferative assay. The settings on record: for IC50: Homo sapiens, DU-145, 72 h, read-out: IC50 ± SD. Type of data set: cell-based.
In data set [8] the test system is MCF-10A normal human mammary gland epithelial cells. Kind of data set: cells. The following applies: for IC50: Homo sapiens, MCF-10A, 72 h, read-out: IC50 ± SD; for cytotoxic activity against MCF-10A, times lower than against cancer cell lines: MCF-10A vs MCF-7, JURKAT, HT-29, Hep-G2, HeLa, Du-145, DAUDI; for cytotoxic activity against MCF-10A, times lower than against cancer cells: MCF-10A vs MV4-11 (cancer cell lines). Type of data set: cell-based.

The nature of data set [9]: Determination of lipophilicity by RP UPLC. The settings on record: for -S (slope of the regression curve): log k = log kw + SΦ; for log kw (capacity factor of the analyte in pure water): Kinetex C18, methanol 0.65-0.95 v/v, 25 °C. Format: physicochemical. In short, it runs like this:
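Kinetex C18 column (150 × 4.6 mm, 2.6 µm) on a UPLC with UV detection at 254 nm. Test compound was dissolved in methanol at 10 µg/ml. Isocratic methanol fractions ran at 0.5 ml/min and 25 °C. Dead time was taken from uracil. log k was regressed linearly on methanol fraction Φ (Soczewiński–Wachtmeister), giving log kw as the intercept and S as the slope.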

Data set [10] has as its system DAUDI cells (Burkitt lymphoma). Put plainly: In vitro antiproliferative assay. Type of data set: cell-based, human. The settings on record: for IC50: Homo sapiens, Daudi, 72 h, read-out: IC50 ± SD.
The test system of data set [11] is human cancer cell lines (MV-4-11, MCF-7, JURKAT, HT-29, Hep-G2, HeLa, Du-145, DAUDI). Put plainly: In vitro antiproliferative assay, summary over several cancer cell lines. Format: cell-based. The following applies: read-out: IC50 values in relation to other cell lines.

Take `CC(=O)c1ccc([N+]2=NN(CCCl)CC2)cc1.[Cl-]` [2a, 3-(4-Acetylphenyl)-1-(2-chloroethyl)-4,5-dihydro-1H-1,2,3-triazol-3-ium chloride]: the 50% inhibitory concentration (IC50) – broadly, the concentration needed to halve the response being measured – in data set [1] worked out at 13.4 ± 5.94 µg/mL; in data set [2], 45.1 ± 1.65 µg/mL; in data set [3], 66.2 ± 13.4 µg/mL; in data set [4], 49.3 ± 17.4 µg/mL; in [5], 38.5 ± 12.3 µg/mL; in data set [6] it was 39.4 ± 9.77 µg/mL. Also, the concentration for half-maximal inhibition (IC50) in [7] is 89 ± 9.31 µg/mL; in data set [8] it was 80 ± 8.43 µg/mL. In data set [9], the “Φ0 lipophilicity parameter (−log kw/S)” value is 1.958. Moreover, the “-S (slope of the regression curve)” value in data set [9] is listed as 0.755.
On to `ClCCN1CC[N+](c2ccccc2)=N1.[Cl-]` [2b, 1-(2-Chloroethyl)-3-phenyl-4,5-dihydro-1H-1,2,3-triazol-3-ium chloride], for which the concentration for half-maximal inhibition (IC50) in data set [1] came to 44.6 ± 4.37 µg/mL; in data set [2], 50.4 ± 8.08 µg/mL; in data set [3] it was 68.5 ± 6.36 µg/mL; in data set [4], 48.9 ± 18.7 µg/mL; in data set [5], 37.9 ± 17.1 µg/mL; in [6] it was 39.4 ± 11.5 µg/mL. The 50% inhibitory concentration (IC50) in [10] is 40.2 ± 4.29 µg/mL. Also, in data set [9], the “Φ0 lipophilicity parameter (−log kw/S)” value is recorded as 1.519. Also, in [9], the “log kw (capacity factor of the analyte in pure water)” value is recorded as −2.002. Also, in data set [9], the “-S (slope of the regression curve)” value worked out at 1.318.
`Cc1ccc([N+]2=NN(CCCl)CC2)cc1.[Cl-]` [2c, 1-(2-Chloroethyl)-3-p-tolyl-4,5-dihydro-1H-1,2,3-triazol-3-ium chloride]: the IC50 in data set [1] was 5.42 ± 2.52 µg/mL; in [2] it was 19.8 ± 3.02 µg/mL; in data set [3], 13.1 ± 0.503 µg/mL; in data set [4], 16.2 ± 7.37 µg/mL; in data set [5] it was 23.8 ± 5.36 µg/mL; in data set [6], 18.1 ± 7.04 µg/mL. In addition, the IC50 in data set [7] was 36.4 ± 5.29 µg/mL; in data set [10], 4.91 ± 1.53 µg/mL; in [8] it was 61.6 ± 13.1 µg/mL; in [11], 12.5 to 36.4 µg/mL. Moreover, in [8], the “cytotoxic activity against MCF-10A, times lower than against cancer cell lines” value is on record as 1–5 times. Further, the “cytotoxic activity against MCF-10A, times lower than against cancer cells” value in data set [8] was 6–11 times. In data set [9], the “Φ0 lipophilicity parameter (−log kw/S)” value stood at 1.338. Also, the “-S (slope of the regression curve)” value in [9] came to 2.000.
For the compound `FC(F)(F)c1cccc([N+]2=NN(CCCl)CC2)c1.[Cl-]` [2d, 1-(2-Chloroethyl)-3-(3-(trifluoromethyl)phenyl)-4,5-dihydro-1H-1,2,3-triazol-3-ium chloride], the IC50 amounted to 5.59 ± 3.03 µg/mL in [1]; 16.5 ± 4.14 µg/mL in data set [2]; 24.3 ± 1.22 µg/mL in [3]; 31.7 ± 5.45 µg/mL in data set [4]; 14.9 ± 1.08 µg/mL in [5]; 22.7 ± 2.98 µg/mL in data set [6]. Further, the 50% inhibitory concentration (IC50) in data set [7] was 30.9 ± 3.15 µg/mL; in [10], 17.6 ± 2.29 µg/mL; in data set [8], 32.6 ± 2.79 µg/mL; in data set [11] it was 12.5 to 36.4 µg/mL. Further, the “cytotoxic activity against MCF-10A, times lower than against cancer cell lines” value in data set [8] is on record as 1–5 times. Besides, in data set [8], the “cytotoxic activity against MCF-10A, times lower than against cancer cells” value was 6–11 times. Moreover, in data set [9], the “Φ0 lipophilicity parameter (−log kw/S)” value worked out at 1.204. In addition, in data set [9], the “log kw (capacity factor of the analyte in pure water)” value is given as −3.373. In data set [9], the “-S (slope of the regression curve)” value came out at 2.802.
With `ClCCN1CC[N+](c2ccc(Cl)cc2)=N1.[Cl-]` [2e, 1-(2-Chloroethyl)-3-(4-chlorophenyl)-4,5-dihydro-1H-1,2,3-triazol-3-ium chloride], the IC50 in data set [1] amounted to 7.69 ± 3.17 µg/mL; in data set [2], 15.1 ± 2.77 µg/mL; in [3] it was 13.6 ± 3 µg/mL; in data set [4], 31.9 ± 8.14 µg/mL; in data set [5] it was 14.9 ± 4.66 µg/mL; in data set [6], 12.5 ± 2.23 µg/mL. In addition, the concentration for half-maximal inhibition (IC50) was 30.1 ± 10.2 µg/mL in data set [7], 13.6 ± 3.66 µg/mL in [10], 49.3 ± 15.5 µg/mL in [8] and 12.5 to 36.4 µg/mL in [11]. Further, in data set [8], the “cytotoxic activity against MCF-10A, times lower than against cancer cell lines” value is 1–5 times. The “cytotoxic activity against MCF-10A, times lower than against cancer cells” value in [8] is recorded as 6–11 times. In addition, the “Φ0 lipophilicity parameter (−log kw/S)” value in [9] is 1.196. The “log kw (capacity factor of the analyte in pure water)” value in data set [9] was −3.503. Besides, the “-S (slope of the regression curve)” value in data set [9] is 2.928.
Turning to `CCOC(=O)c1ccc([N+]2=NN(CCCl)CC2)cc1.[Cl-]` [2f, 1-(2-Chloroethyl)-3-(4-(ethoxycarbonyl)phenyl)-4,5-dihydro-1H-1,2,3-triazol-3-ium chloride], the IC50 in [1] worked out at 6.16 ± 1.76 µg/mL; in [2], 20.9 ± 2.19 µg/mL; in [3], 36 ± 7.11 µg/mL; in data set [4] it was 5.59 ± 0.632 µg/mL; in [5], 27.8 ± 10.1 µg/mL; in data set [6] it was 23.5 ± 3.32 µg/mL. Also, the concentration for half-maximal inhibition (IC50) in [7] was found to be 22.8 ± 10.1 µg/mL; in [10], 61.9 ± 24.8 µg/mL; in data set [8], 42 ± 17.3 µg/mL. Besides, in data set [8], the “cytotoxic activity against MCF-10A, times lower than against cancer cells” value is 6–11 times. Further, the “Φ0 lipophilicity parameter (−log kw/S)” value in [9] was found to be 1.301. Also, in [9], the “-S (slope of the regression curve)” value came out at 2.259.
Consider `O=[N+]([O-])c1ccc([N+]2=NN(CCCl)CC2)cc1.[Cl-]` [2g, 1-(2-Chloroethyl)-3-(4-nitrophenyl)-4,5-dihydro-1H-1,2,3-triazol-3-ium chloride], for which the IC50 came to 14.1 ± 7.75 µg/mL in data set [1]; 23.9 ± 7.48 µg/mL in data set [2]; 49.1 ± 14.1 µg/mL in data set [3]; 47.6 ± 3.42 µg/mL in [4]; 32.1 ± 1.4 µg/mL in data set [5]; 29 ± 5.35 µg/mL in data set [6]. Also, the half-inhibitory concentration (IC50) in data set [7] came to 34.1 ± 1.35 µg/mL; in [8], 36.6 ± 9.52 µg/mL. Besides, the “Φ0 lipophilicity parameter (−log kw/S)” value in data set [9] was 2.532. In addition, the “-S (slope of the regression curve)” value in data set [9] amounted to 0.594.
As to `Fc1ccc([N+]2=NN(CCCl)CC2)cc1.[Cl-]` [2i, 1-(2-Chloroethyl)-3-(4-fluorophenyl)-4,5-dihydro-1H-1,2,3-triazol-3-ium chloride], the IC50 in data set [1] was found to be 51.4 ± 11.9 µg/mL; in data set [2], 61.4 ± 21.8 µg/mL; in data set [5], 70.2 ± 13.9 µg/mL; in data set [6], 51.3 ± 14.7 µg/mL; in data set [10], 75.6 ± 17.8 µg/mL. In addition, in data set [9], the “Φ0 lipophilicity parameter (−log kw/S)” value was 1.824. The “log kw (capacity factor of the analyte in pure water)” value in data set [9] is reported as −1.873. In data set [9], the “-S (slope of the regression curve)” value is 1.027.
On to `N.N.[Cl][Pt][Cl]` [cis-platin, reference compound], for which the “IC50 ± SD” value in [1] (MV-4-11, 72 h exposure, MTT) was 0.76 ± 0.184 µg/mL; in data set [2] (MCF-7, 72 h exposure, SRB), 1.73 ± 0.443 µg/mL; in [3] (JURKAT, 72 h exposure, MTT), 0.24 ± 0.056 µg/mL; in data set [4] (HT-29, 72 h exposure, SRB), 3.63 ± 0.715 µg/mL; in data set [5] (Hep-G2, 72 h exposure, SRB), 0.68 ± 0.147 µg/mL; in data set [6] (72 h exposure, SRB), 0.37 ± 0.137 µg/mL. In addition, the “IC50 ± SD” value was 0.59 ± 0.086 µg/mL in data set [7] (Du-145, 72 h exposure, SRB); 1.07 ± 0.208 µg/mL in data set [10] (DAUDI, 72 h exposure, MTT); 4.65 ± 1.171 µg/mL in [8] (MCF-10A normal cells, 72 h exposure, SRB).
